Measurements pooled from the literature.
SLC22A11: Solute carrier family 22 member 11 (SLC22A11, Homo sapiens, UniProt Q9NSA0)
RIOK1: Serine/threonine-protein kinase RIO1 (RIOK1, Homo sapiens, UniProt Q9BRS2)
CD209: CD209 antigen (CD209, Homo sapiens, UniProt Q9NNX6)

| SMILES | target | assay | conditions | endpoint | result |
| --- | --- | --- | --- | --- | --- |
| C#Cc1cc(-c2cc(Nc3nc(N[C@@H](C)c4ccc(F)cn4)ncc3Cl)n[nH]2)ccc1C=O | Serine/threonine-protein kinase SIK2 (SIK2, Homo sapiens, UniProt Q9H0K1) | enzyme activity, inhibitor | 0.2 µM | inhibition | 97.4% |
| CCCCC1C(=O)N(c2ccccc2)N(c2ccccc2)C1=O | SLC22A11 | transporter uptake, inhibitor | 25 µM | inhibition | 82.7% |
| NC/C(=C\F)COc1cccc(Cn2c(=S)[nH]c(=O)c3[nH]cnc32)c1 | Diamine oxidase [copper-containing] (AOC1, Homo sapiens, UniProt P19801) | enzyme activity, inhibitor | 200 pM | inhibition | 3.14% |
| C1=C/COCc2cc(ccc2OCCN2CCCC2)Nc2nccc(n2)-c2cccc(c2)COC/1 | Tyrosine-protein kinase ITK/TSK (ITK, Homo sapiens, UniProt Q08881) | cell-free assay | 0.1 µM | remaining signal | 90% |
| CCCCNc1ccc(C(=O)OCCN(C)C)cc1 | SLC22A11 | transporter uptake, inhibitor | 25 µM | inhibition | 80.3% |
| Cc1cc(F)cc2c(CCC(=O)N[C@@H]3C(=O)NC[C@H]3O)c(-c3ccc(F)cc3)[nH]c12 | Delta-type opioid receptor (OPRD1, Homo sapiens, UniProt P41143) | cell-free assay | 10 µM | inhibition | 1% |
| C[C@]1(O)CCCN(c2nc(Nc3ccc(S(=O)(=O)N[C@H]4CC[C@H](CN5CCN(c6ccc(C7CCC(=O)NC7=O)cc6F)CC5)CC4)cc3F)ncc2C(F)(F)F)C1 (stereo partly drawn) | RIOK1 | binding, competition with immobilised ligand | 1 µM | remaining binding | 100% |
| CCCCC1=NC2(CCCC2)C(=O)N1Cc1ccc(-c2ccccc2-c2nnn[nH]2)cc1 | SLC22A11 | transporter uptake, inhibitor | 25 µM | inhibition | 50 to 90% |
| COc1c(Nc2cc(C(F)(F)F)cc(C(F)(F)F)c2)c(=O)c1=O | CD209 | cell-free assay, inhibitor | pH 7.4 | kinact/KI | 0.916 M⁻¹ s⁻¹ |
| O=C(N/N=C/c1ccc([N+](=O)[O-])o1)c1cc([N+](=O)[O-])cc([N+](=O)[O-])c1O | SLC22A11 | transporter uptake, inhibitor | 25 µM | inhibition | 78.3% |
| CNS(=O)(=O)c1ccc(Nc2ncc(C(F)(F)F)c(N3CCC[C@](C)(O)C3)n2)c(C)c1 | RIOK1 | binding, competition with immobilised ligand | 1 µM | remaining binding | 99% |
| CCCCC(=O)Nc1ccc(-c2ccc3ncn(CCC)c(=O)c3c2)cn1 | RIOK1 | binding, competition with immobilised ligand | 0.5 µM | remaining binding | 100% |
| CCN1/C(=C/C(C)=O)Sc2ccc(F)cc21 | 5-hydroxytryptamine receptor 3A (HTR3A, Homo sapiens, UniProt P46098) | ligand displacement, radioligand | 10 µM | inhibition | 0% |
| Cc1cc(S(=O)(=O)N[C@H]2CC[C@H](CN3CCN(c4ccc(C5CCC(=O)NC5=O)cc4F)CC3)CC2)ccc1Nc1ncc(C(F)(F)F)c(N2CCC[C@](C)(O)C2)n1 (stereo partly drawn) | STE20-like serine/threonine-protein kinase (SLK, Homo sapiens, UniProt Q9H2G2) | binding, competition with immobilised ligand | 1 µM | remaining binding | 55% |
| CC(=O)Oc1ccccc1C(=O)Nc1ncc([N+](=O)[O-])s1 | SLC22A11 | transporter uptake, inhibitor | 25 µM | inhibition | 76.5% |
| Cc1cc(O)c(-c2ccc([C@@H](C)CN(C)C)cc2)c2c1[nH]c(=O)c1sccc12 | Serine/threonine-protein kinase Nek8 (NEK8, Homo sapiens, UniProt Q86SG6) | enzyme activity, inhibitor | 0.1 µM | inhibition | 4.95% |
| COc1ccc2oc(-c3ccc4nc(N)oc4c3)c/c(=N\c3ccccc3NC(=O)CCN)c2c1 | Misshapen-like kinase 1 (MINK1, Homo sapiens, UniProt Q8N4C8) | binding | 1 µM | remaining binding | 103% |
| O=C(ON1C(=O)CCC1=O)c1cc(C(F)(F)F)cc(C(F)(F)F)c1 | CD209 | cell-free assay | pH 7.4 | kinact | 0.00574 s⁻¹ |
